From ChEMBL document CHEMBL3734701, “Synthesis and antibacterial activity of 4″-O-(trans-β-arylacrylamido)carbamoyl azithromycin analogs” (2015)
Values after ≈ are worked out from the molar mass of the structure shown.

Tests used:
Type in all cases: functional
[1] = tested on: Streptococcus pneumoniae; experiment: Antibacterial activity against erythromycin-resistant Streptococcus pneumoniae B1 expressing ermB gene by broth microdilution method
Method in brief: (§1)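 MICs measured in vitro by broth microdilution following NCCL recommendations, against a Gram-positive panel of sensitive and resistant strains. Azithromycin and clarithromycin were tested alongside as references.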

[2] = tested on: Staphylococcus aureus; experiment: Antibacterial activity against clinically isolated penicillin-resistant Staphylococcus aureus by broth microdilution method
Method in brief: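 Clinical penicillin-resistant S. aureus isolate, not further characterized, tested in a Gram-positive panel. MIC was measured by broth microdilution following NCCL recommendations, with azithromycin and clarithromycin as references.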

[3] = tested on: Streptococcus pneumoniae; experiment: Antibacterial activity against erythromycin-resistant Streptococcus pneumoniae AB11 expressing ermB and mefA genes by broth microdilution method; method in brief: as §1
[4] = tested on: Streptococcus pneumoniae; experiment: Antibacterial activity against erythromycin-resistant Streptococcus pneumoniae A22072 expressing mefA gene by broth microdilution method; method in brief: as §1
[5] = tested on: Staphylococcus aureus; experiment: Antibacterial activity against methicillin-susceptible Staphylococcus aureus ATCC 29213 by broth microdilution method; method in brief: as §1
[6] = tested on: Streptococcus pyogenes; experiment: Antibacterial activity against clinically isolated erythromycin-resistant Streptococcus pyogenes R2 by broth microdilution method; method in brief: as §1
[7] = tested on: Staphylococcus aureus; experiment: Antibacterial activity against erythromycin-susceptible Staphylococcus aureus ATCC 25923 by broth microdilution method
Method in brief: (§2)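 Broth microdilution MIC following the NCCL-recommended method. Panel of sensitive and resistant Gram-positive strains: S. pyogenes S2 (erythromycin-susceptible clinical isolate), S. aureus ATCC25923 and S. pneumoniae ATCC49619 (erythromycin-susceptible). Azithromycin and clarithromycin were run alongside as references.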

[8] = tested on: Streptococcus pyogenes; experiment: Antibacterial activity against clinically isolated erythromycin-susceptible Streptococcus pyogenes S2 by broth microdilution method; method in brief: as §2
[9] = tested on: Streptococcus pneumoniae; experiment: Antibacterial activity against erythromycin-susceptible Streptococcus pneumoniae ATCC 49619 by broth microdilution method; method in brief: as §2

SMILES	MIC [1] [µg/mL]	MIC [2] [µg/mL]	MIC [3] [µg/mL]	MIC [4] [µg/mL]	MIC [5] [µg/mL]	MIC [6] [µg/mL]	MIC [7] [µg/mL]	MIC [8] [µg/mL]	MIC [9] [µg/mL]
CC[C@H]1OC(=O)[C@@H](C)[C@H](O[C@H]2C[C@@](C)(OC)[C@@H](OC(=O)NNC(=O)/C=C/c3ccccc3F)[C@H](C)O2)[C@@H](C)[C@H](O[C@H]2O[C@@H](C)C[C@@H](N(C)C)[C@@H]2O)[C@@](C)(O)C[C@H](C)CN(C)[C@@H](C)[C@@H]2OC(=O)O[C@@]12C	16 (≈ 16.3 µM)	16 (≈ 16.3 µM)	32 (≈ 32.6 µM)	2 (≈ 2.04 µM)	8 (≈ 8.15 µM)	64 (≈ 65.2 µM)	4 (≈ 4.08 µM)	0.25 (≈ 0.255 µM)	8 (≈ 8.15 µM)
CC[C@H]1OC(=O)[C@@H](C)[C@H](O[C@H]2C[C@@](C)(OC)[C@@H](OC(=O)NNC(=O)/C=C/c3ccc(Cl)cc3)[C@H](C)O2)[C@@H](C)[C@H](O[C@H]2O[C@@H](C)C[C@@H](N(C)C)[C@@H]2O)[C@@](C)(O)C[C@H](C)CN(C)[C@@H](C)[C@@H]2OC(=O)O[C@@]12C	8 (≈ 8.02 µM)	8 (≈ 8.02 µM)	8 (≈ 8.02 µM)	0.5 (≈ 0.501 µM)	8 (≈ 8.02 µM)	32 (≈ 32.1 µM)	8 (≈ 8.02 µM)	1 (≈ 1 µM)	4 (≈ 4.01 µM)
CC[C@H]1OC(=O)[C@@H](C)[C@H](O[C@H]2C[C@@](C)(OC)[C@@H](OC(=O)NNC(=O)/C=C/c3ccc(Br)cc3)[C@H](C)O2)[C@@H](C)[C@H](O[C@H]2O[C@@H](C)C[C@@H](N(C)C)[C@@H]2O)[C@@](C)(O)C[C@H](C)CN(C)[C@@H](C)[C@@H]2OC(=O)O[C@@]12C	8 (≈ 7.68 µM)	8 (≈ 7.68 µM)	4 (≈ 3.84 µM)	0.25 (≈ 0.24 µM)	4 (≈ 3.84 µM)	16 (≈ 15.4 µM)	4 (≈ 3.84 µM)	1 (≈ 0.96 µM)	4 (≈ 3.84 µM)
CC[C@H]1OC(=O)[C@@H](C)[C@H](O[C@@H]2C[C@](C)(OC)[C@H](OC(=O)NNC(=O)/C=C/c3ccc(Br)cc3)[C@@H](C)O2)[C@H](C)[C@H](O[C@H]2O[C@@H](C)C[C@@H](N(C)C)[C@@H]2O)[C@@](C)(O)C[C@H](C)CN(C)[C@@H](C)[C@H](OC(=O)NCc2ccccc2)[C@@]1(C)O	1 (≈ 0.87 µM)	2 (≈ 1.74 µM)	1 (≈ 0.87 µM)	0.12 (≈ 0.104 µM)	2 (≈ 1.74 µM)	16 (≈ 13.9 µM)	0.5 (≈ 0.435 µM)	0.25 (≈ 0.218 µM)	0.25 (≈ 0.218 µM)
CC[C@H]1OC(=O)[C@@H](C)[C@H](O[C@H]2C[C@@](C)(OC)[C@@H](OC(=O)NNC(=O)/C=C/c3ccc(OC)c(OC)c3)[C@H](C)O2)[C@@H](C)[C@H](O[C@H]2O[C@@H](C)C[C@@H](N(C)C)[C@@H]2O)[C@@](C)(O)C[C@H](C)CN(C)[C@@H](C)[C@@H]2OC(=O)O[C@@]12C	32 (≈ 31.3 µM)	8 (≈ 7.82 µM)	8 (≈ 7.82 µM)	0.5 (≈ 0.489 µM)	16 (≈ 15.6 µM)	64 (≈ 62.5 µM)	8 (≈ 7.82 µM)	0.5 (≈ 0.489 µM)	2 (≈ 1.95 µM)
CC[C@@H]1OC(=O)[C@H](C)[C@@H](O[C@H]2C[C@@](C)(OC)[C@@H](OC(=O)NNC(=O)/C=C/c3ccco3)[C@H](C)O2)[C@@H](C)[C@@H](O[C@@H]2O[C@H](C)C[C@H](N(C)C)[C@H]2O)[C@](C)(O)C[C@@H](C)CN(C)[C@H](C)[C@@H](OC(=O)NCc2ccccc2)[C@]1(C)O	4 (≈ 3.77 µM)	1 (≈ 0.943 µM)	8 (≈ 7.55 µM)	0.12 (≈ 0.113 µM)	4 (≈ 3.77 µM)	64 (≈ 60.4 µM)	1 (≈ 0.943 µM)	0.25 (≈ 0.236 µM)	0.12 (≈ 0.113 µM)
CC[C@@H]1OC(=O)[C@H](C)[C@@H](O[C@H]2C[C@@](C)(OC)[C@@H](OC(=O)NNC(=O)/C=C/c3cccs3)[C@H](C)O2)[C@@H](C)[C@@H](O[C@@H]2O[C@H](C)C[C@H](N(C)C)[C@H]2O)[C@](C)(O)C[C@@H](C)CN(C)[C@H](C)[C@@H](OC(=O)NCc2ccccc2)[C@]1(C)O	2 (≈ 1.86 µM)	2 (≈ 1.86 µM)	4 (≈ 3.72 µM)	0.06 (≈ 0.0557 µM)	4 (≈ 3.72 µM)	32 (≈ 29.7 µM)	1 (≈ 0.929 µM)	0.25 (≈ 0.232 µM)	0.5 (≈ 0.465 µM)
CC[C@H]1OC(=O)[C@@H](C)[C@H](O[C@H]2C[C@@](C)(OC)[C@@H](OC(=O)NNC(=O)/C=C/c3ccccc3OC)[C@H](C)O2)[C@@H](C)[C@H](O[C@H]2O[C@@H](C)C[C@@H](N(C)C)[C@@H]2O)[C@@](C)(O)C[C@H](C)CN(C)[C@@H](C)[C@@H]2OC(=O)O[C@@]12C	4 (≈ 4.03 µM)	8 (≈ 8.05 µM)	2 (≈ 2.01 µM)	0.25 (≈ 0.252 µM)	4 (≈ 4.03 µM)	64 (≈ 64.4 µM)	2 (≈ 2.01 µM)	8 (≈ 8.05 µM)	4 (≈ 4.03 µM)
CC[C@H]1OC(=O)[C@@H](C)[C@H](O[C@H]2C[C@@](C)(OC)[C@@H](OC(=O)NNC(=O)/C=C/c3ccc(F)cc3)[C@H](C)O2)[C@@H](C)[C@H](O[C@H]2O[C@@H](C)C[C@@H](N(C)C)[C@@H]2O)[C@@](C)(O)C[C@H](C)CN(C)[C@@H](C)[C@@H]2OC(=O)O[C@@]12C	64 (≈ 65.2 µM)	16 (≈ 16.3 µM)	16 (≈ 16.3 µM)	2 (≈ 2.04 µM)	8 (≈ 8.15 µM)	64 (≈ 65.2 µM)	2 (≈ 2.04 µM)	0.5 (≈ 0.51 µM)	16 (≈ 16.3 µM)
CC[C@H]1OC(=O)[C@@H](C)[C@H](O[C@H]2C[C@@](C)(OC)[C@@H](OC(=O)NNC(=O)/C=C/c3cc(OC)c(OC)c(OC)c3)[C@H](C)O2)[C@@H](C)[C@H](O[C@H]2O[C@@H](C)C[C@@H](N(C)C)[C@@H]2O)[C@@](C)(O)C[C@H](C)CN(C)[C@@H](C)[C@@H]2OC(=O)O[C@@]12C	32 (≈ 30.4 µM)	16 (≈ 15.2 µM)	16 (≈ 15.2 µM)	0.5 (≈ 0.475 µM)	16 (≈ 15.2 µM)	64 (≈ 60.8 µM)	8 (≈ 7.6 µM)	0.5 (≈ 0.475 µM)	4 (≈ 3.8 µM)
CC[C@H]1OC(=O)[C@@H](C)[C@H](O[C@@H]2C[C@](C)(OC)[C@H](OC(=O)NNC(=O)/C=C/c3ccc([N+](=O)[O-])cc3)[C@@H](C)O2)[C@H](C)[C@H](O[C@H]2O[C@@H](C)C[C@@H](N(C)C)[C@@H]2O)[C@@](C)(O)C[C@H](C)CN(C)[C@@H](C)[C@H](OC(=O)NCc2ccccc2)[C@@]1(C)O	4 (≈ 3.59 µM)	2 (≈ 1.79 µM)	2 (≈ 1.79 µM)	0.12 (≈ 0.108 µM)	2 (≈ 1.79 µM)	16 (≈ 14.3 µM)	0.5 (≈ 0.448 µM)	0.5 (≈ 0.448 µM)	0.25 (≈ 0.224 µM)
CC[C@H]1OC(=O)[C@@H](C)[C@H](O[C@@H]2C[C@](C)(OC)[C@H](OC(=O)NNC(=O)/C=C/c3ccc(Cl)cc3)[C@@H](C)O2)[C@H](C)[C@H](O[C@H]2O[C@@H](C)C[C@@H](N(C)C)[C@@H]2O)[C@@](C)(O)C[C@H](C)CN(C)[C@@H](C)[C@H](OC(=O)NCc2ccccc2)[C@@]1(C)O	4 (≈ 3.62 µM)	2 (≈ 1.81 µM)	2 (≈ 1.81 µM)	0.25 (≈ 0.226 µM)	4 (≈ 3.62 µM)	16 (≈ 14.5 µM)	1 (≈ 0.905 µM)	0.5 (≈ 0.453 µM)	0.5 (≈ 0.453 µM)
CC[C@H]1OC(=O)[C@@H](C)[C@H](O[C@H]2C[C@@](C)(OC)[C@@H](OC(=O)NNC(=O)/C=C/c3ccc(C#N)cc3)[C@H](C)O2)[C@@H](C)[C@H](O[C@H]2O[C@@H](C)C[C@@H](N(C)C)[C@@H]2O)[C@@](C)(O)C[C@H](C)CN(C)[C@@H](C)[C@@H]2OC(=O)O[C@@]12C	64 (≈ 64.8 µM)	8 (≈ 8.1 µM)	64 (≈ 64.8 µM)	2 (≈ 2.02 µM)	8 (≈ 8.1 µM)	≥ 128	4 (≈ 4.05 µM)	0.5 (≈ 0.506 µM)	16 (≈ 16.2 µM)
CC[C@H]1OC(=O)[C@@H](C)[C@H](O[C@H]2C[C@@](C)(OC)[C@@H](OC(=O)NNC(=O)/C=C/c3ccco3)[C@H](C)O2)[C@@H](C)[C@H](O[C@H]2O[C@@H](C)C[C@@H](N(C)C)[C@@H]2O)[C@@](C)(O)C[C@H](C)CN(C)[C@@H](C)[C@@H]2OC(=O)O[C@@]12C	32 (≈ 33.6 µM)	4 (≈ 4.2 µM)	16 (≈ 16.8 µM)	1 (≈ 1.05 µM)	8 (≈ 8.39 µM)	≥ 128	2 (≈ 2.1 µM)	0.25 (≈ 0.262 µM)	8 (≈ 8.39 µM)
CC[C@H]1OC(=O)[C@@H](C)[C@H](O[C@H]2C[C@@](C)(OC)[C@@H](OC(=O)NNC(=O)/C=C/c3ccc([N+](=O)[O-])cc3)[C@H](C)O2)[C@@H](C)[C@H](O[C@H]2O[C@@H](C)C[C@@H](N(C)C)[C@@H]2O)[C@@](C)(O)C[C@H](C)CN(C)[C@@H](C)[C@@H]2OC(=O)O[C@@]12C	16 (≈ 15.9 µM)	16 (≈ 15.9 µM)	8 (≈ 7.94 µM)	0.5 (≈ 0.496 µM)	8 (≈ 7.94 µM)	≥ 128	2 (≈ 1.98 µM)	0.25 (≈ 0.248 µM)	2 (≈ 1.98 µM)
CC[C@@H]1OC(=O)[C@H](C)[C@@H](O[C@H]2C[C@@](C)(OC)[C@@H](OC(=O)NNC(=O)/C=C/c3ccccc3)[C@H](C)O2)[C@@H](C)[C@@H](O[C@@H]2O[C@H](C)C[C@H](N(C)C)[C@H]2O)[C@](C)(O)C[C@@H](C)CN(C)[C@H](C)[C@@H](OC(=O)NCc2ccccc2)[C@]1(C)O	2 (≈ 1.87 µM)	1 (≈ 0.934 µM)	4 (≈ 3.74 µM)	1 (≈ 0.934 µM)	1 (≈ 0.934 µM)	32 (≈ 29.9 µM)	0.5 (≈ 0.467 µM)	0.5 (≈ 0.467 µM)	0.5 (≈ 0.467 µM)
CC[C@H]1OC(=O)[C@@H](C)[C@H](O[C@H]2C[C@@](C)(OC)[C@@H](OC(=O)NNC(=O)/C=C/c3ccccc3)[C@H](C)O2)[C@@H](C)[C@H](O[C@H]2O[C@@H](C)C[C@@H](N(C)C)[C@@H]2O)[C@@](C)(O)C[C@H](C)CN(C)[C@@H](C)[C@@H]2OC(=O)O[C@@]12C	8 (≈ 8.31 µM)	8 (≈ 8.31 µM)	4 (≈ 4.15 µM)	0.25 (≈ 0.26 µM)	8 (≈ 8.31 µM)	64 (≈ 66.4 µM)	8 (≈ 8.31 µM)	0.25 (≈ 0.26 µM)	2 (≈ 2.08 µM)
